Measured values taken from ChEMBL document CHEMBL1629579, “Correlating echinocandin MIC and kinetic inhibition of fks1 mutant glucan synthases for Candida albicans: implications for interpretive breakpoints” (Antimicrob Agents Chemother, 2009).
In brackets after ≈: the same amount, converted by molar mass. Numbered stars: 1 amine (or outer) side, 2 acyl side, 3 side chain; on linkers, the order of the positions; unused ones are H or OH. Bridge positions count the residues as written; N and C are the ends. Square brackets hold non-standard residues; d marks the D form. Peptide text beside a SMILES is read from it. * marks the point of attachment. hTyr(3S-OH,4S-OH,3'-OSO3H) = N[C@H](C(=O)O)[C@H](O)[C@@H](O)c1ccc(O)c(OS(=O)(=O)O)c1; Orn(4R-OH,5R-OH) = O=C([C@H](C[C@@H](O)[C@@H](O)N[*:3])N[*:1])[*:2]; Pro(3S-OH,4S-Me) = C[C@H]1CN[C@H](C(=O)O)[C@H]1O; X1 = CCCCCOc1ccc(-c2cc(-c3ccc(C(=O)*)cc3)no2)cc1; Gln(3R-OH) = NC(=O)C[C@@H](O)[C@H](N)C(=O)O; Hyp = O=C(O)[C@@H]1C[C@@H](O)CN1

Tests used:
[1] = system: Candida albicans; experiment: Antimicrobial activity against Candida albicans SC5314 by M27-A3 method in presence of 50% human serum; format: functional
Summary of the method: (§1)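 Broth microdilution per CLSI M27-A3 in RPMI 1640, done in triplicate on three separate days. Each strain was tested with and without 50% human serum. C. krusei ATCC 6258 and C. parapsilosis ATCC 22019 served as QC strains. Arithmetic means are reported, and geometric means were used for comparison.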

[2] = system: Candida albicans; experiment: Antimicrobial activity against Candida albicans 89 harboring FKS1 C1934A mutant gene and FKS1 hotspot1 S645Y mutant gene by M27-A3 method in presence of 50% human serum; format: functional; summary of the method: as §1
[3] = Inhibition of Candida albicans 1002 1,3-beta-D-glucan synthase subunit FKS1p
Summary of the method: (§2)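 Product-entrapped glucan synthase from YPD-grown cells (37°C, early stationary phase) in a filtration polymerization assay with [3H]UDPG. Echinocandin serial dilutions were added, with 1% DMSO in controls for anidulafungin. Reactions were started with enzyme, run 60 min at 25°C and stopped on ice. IC50 came from a variable-slope sigmoidal fit, in triplicate.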

[4] = system: Candida albicans; experiment: Antimicrobial activity against Candida albicans 205 harboring FKS1 T1933C mutant gene and FKS1 hotspot1 S645P mutant gene by M27-A3 method in presence of 50% human serum; format: functional; summary of the method: as §1
[5] = system: Candida albicans; experiment: Activity at Candida albicans 122 1,3-beta-D-glucan synthase subunit FKS1p C1946A mutant
Summary of the method: (§3)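 Product-entrapped 1,3-β-D-glucan synthase from cells grown in YPD at 37°C to early stationary phase. Wells held 50 mM HEPES pH 7.5, 10% glycerol, 1.5 mg/ml BSA, 25 mM KF, 1 mM EDTA, 25 μM GTP-γ-S, 1 μg enzyme and [3H]UDPG (0.015–2 mM). Reactions ran 60 min at 25°C. Vmax and Km came from Lineweaver-Burke plots, in triplicate.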

[6] = Inhibition of Candida albicans 119 1,3-beta-D-glucan synthase subunit FKS1p T1921C mutant; summary of the method: as §2
[7] = system: Candida albicans; experiment: Antimicrobial activity against Candida albicans 1002 by M27-A3 method in presence of 50% human serum; format: functional; summary of the method: as §1
[8] = Inhibition of Candida albicans 205 1,3-beta-D-glucan synthase subunit FKS1p T1933C mutant
Summary of the method: (§4)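 Enzyme is product-entrapped 1,3-β-D-glucan synthase, enriched from membranes of each strain grown at 37°C with shaking in YPD broth to early stationary phase. Filtration polymerization assay uses [3H]UDPG, started by adding enzyme and run 60 min at 25°C. Echinocandins are added as serial dilutions, with 1% DMSO controls for anidulafungin. IC50 is from a variable-slope sigmoidal fit; values are triplicate arithmetic means.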

[9] = system: Candida albicans; experiment: Antimicrobial activity against Candida albicans 194 harboring FKS1 C1934T/G4082R mutant gene and FKS1 hotspot1 S645F mutant gene and FKS1 hotspot2 R1361R/H mutant gene by M27-A3 method; format: functional; summary of the method: as §1
[10] = Inhibition of Candida albicans 194 1,3-beta-D-glucan synthase subunit FKS1p C1934T/G4082R mutant; summary of the method: as §4
[11] = system: Candida albicans; experiment: Antimicrobial activity against Candida albicans A15-10 harboring FKS1 T1933C mutant gene and FKS1 hotspot1 S645P mutant by M27-A3 method in presence of 50% human serum; format: functional; summary of the method: as §1
[12] = system: Candida albicans; experiment: Antimicrobial activity against Candida albicans 122 harboring FKS1 C1946A mutant gene and FKS1 hotspot1 P649H mutant gene by M27-A3 method in presence of 50% human serum; format: functional; summary of the method: as §1
[13] = Inhibition of Candida albicans 149 1,3-beta-D-glucan synthase subunit FKS1p G1942T mutant; summary of the method: as §4
[14] = Inhibition of Candida albicans 3795 1,3-beta-D-glucan synthase subunit FKS1p; summary of the method: as §4
[15] = system: Candida albicans; experiment: Activity at Candida albicans 3795 1,3-beta-D-glucan synthase subunit FKS1p
Summary of the method: (§5)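 Glucan synthase from cells grown at 37°C with vigorous shaking to early stationary phase in YPD. Membrane enzyme enriched by product entrapment. Serial echinocandin dilutions; ANF controls held 1% DMSO. Reaction started by adding enzyme, run 60 min at 25°C in a filtration polymerization assay, stopped on ice. IC50 from a variable-slope sigmoidal fit; means of three repetitions on separate days.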

[16] = system: Candida albicans; experiment: Antimicrobial activity against Candida albicans A15-10 harboring FKS1 T1933C mutant gene and FKS1 hotspot1 S645P mutant gene by M27-A3 method; format: functional; summary of the method: as §1
[17] = system: Candida albicans; experiment: Activity at Candida albicans 3107 1,3-beta-D-glucan synthase subunit FKS1p; summary of the method: as §5
[18] = system: Candida albicans; experiment: Activity at Candida albicans 2762 1,3-beta-D-glucan synthase subunit FKS1p T1922C mutant; summary of the method: as §3
[19] = Inhibition of Candida albicans A15 1,3-beta-D-glucan synthase subunit FKS1p T1933Y mutant; summary of the method: as §4
[20] = system: Candida albicans; experiment: Antimicrobial activity against Candida albicans A15 harboring FKS1 T1933Y mutant gene and FKS1 hotspot1 S645S/P mutant gene by M27-A3 method in presence of 50% human serum; format: functional; summary of the method: as §1
[21] = system: Candida albicans; experiment: Antimicrobial activity against Candida albicans A15 harboring FKS1 T1933Y mutant gene and FKS1 hotspot1 S645S/P mutant gene by M27-A3 method; format: functional; summary of the method: as §1
[22] = Inhibition of Candida albicans A15-10 1,3-beta-D-glucan synthase subunit FKS1p T1933C mutant; summary of the method: as §4
[23] = system: Candida albicans; experiment: Activity at Candida albicans 194 1,3-beta-D-glucan synthase subunit FKS1p C1934T/G4082R mutant; summary of the method: as §3
[24] = Inhibition of Candida albicans 85 1,3-beta-D-glucan synthase subunit FKS1p C1934T mutant; summary of the method: as §4
[25] = system: Candida albicans; experiment: Antimicrobial activity against Candida albicans 90028 by M27-A3 method; format: functional
Summary of the method: (§6)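 Broth microdilution per CLSI M27-A3 in RPMI 1640, with and without 50% human serum, in triplicate. C. krusei ATCC 6258 and C. parapsilosis ATCC 22019 served as quality-control strains. MIC reported as arithmetic mean of three repetitions on separate days.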

[26] = system: Candida albicans; experiment: Activity at Candida albicans 89 1,3-beta-D-glucan synthase subunit FKS1p C1934A mutant; summary of the method: as §3
[27] = system: Candida albicans; experiment: Antimicrobial activity against Candida albicans 36082 by M27-A3 method; format: functional; summary of the method: as §6
[28] = system: Candida albicans; experiment: Antimicrobial activity against Candida albicans 36082 by M27-A3 method in presence of 50% human serum; format: functional; summary of the method: as §1
[29] = system: Candida albicans; experiment: Antimicrobial activity against Candida albicans 90 harboring FKS1 G4082R mutant gene and FKS1 hotspot2 R1361R/H mutant gene by M27-A3 method; format: functional; summary of the method: as §1
[30] = system: Candida albicans; experiment: Antimicrobial activity against Candida albicans 2762 harboring FKS1 T1922C mutant gene and FKS1 hotspot1 F641S mutant gene by M27-A3 method in presence of 50% human serum; format: functional; summary of the method: as §1

CCCCCOc1ccc(-c2cc(-c3ccc(C(=O)N[C@H]4C[C@@H](O)[C@@H](O)NC(=O)[C@@H]5[C@@H](O)[C@@H](C)CN5C(=O)[C@H]([C@H](O)CC(N)=O)NC(=O)[C@H]([C@H](O)[C@@H](O)c5ccc(O)c(OS(=O)(=O)O)c5)NC(=O)[C@@H]5C[C@@H](O)CN5C(=O)[C@H]([C@@H](C)O)NC4=O)cc3)no2)cc1 [MICAFUNGIN] (X1-[Orn(4R-OH,5R-OH)]T[Hyp][hTyr(3S-OH,4S-OH,3'-OSO3H)][Gln(3R-OH)][Pro(3S-OH,4S-Me)]; lactam 1-C)
MIC [1]: 0.5 µg/mL | MIC [2]: 8 µg/mL | IC50 [3]: 0.05334 µg/mL (≈ 0.042 µM) | Ki [3]: 0.03452 µg/mL (≈ 0.0272 µM) | MIC [4]: 8 µg/mL | Km [5]: 152 µM | Vmax [5]: 1.95 nmol/min | IC50 [6]: 0.1836 µg/mL (≈ 0.145 µM) | Ki [6]: 0.1559 µg/mL (≈ 0.123 µM) | MIC [7]: 0.5 µg/mL | IC50 [8]: 1.085 µg/mL (≈ 0.854 µM) | Ki [8]: 2.67363 µg/mL (≈ 2.1 µM) | MIC [9]: 2.67 µg/mL (≈ 2.1 µM) | IC50 [10]: 1.765 µg/mL (≈ 1.39 µM) | Ki [10]: 0.49383 µg/mL (≈ 0.389 µM) | MIC [11]: 8 µg/mL | MIC [12]: 4 µg/mL | IC50 [13]: 0.3755 µg/mL (≈ 0.296 µM) | Ki [13]: 0.48923 µg/mL (≈ 0.385 µM) | IC50 [14]: 0.03889 µg/mL (≈ 0.0306 µM) | Ki [14]: 0.05864 µg/mL (≈ 0.0462 µM) | Km [15]: 88 µM | Vmax [15]: 6.63 nmol/min | MIC [16]: 4 µg/mL (≈ 3.15 µM) | Km [17]: 102 µM | Vmax [17]: 6.04 nmol/min | Km [18]: 108 µM | Vmax [18]: 3.57 nmol/min | IC50 [19]: 0.1773 µg/mL (≈ 0.14 µM) | MIC [20]: 2 µg/mL | MIC [21]: 0.5 µg/mL (≈ 0.394 µM) | IC50 [22]: 1.194 µg/mL (≈ 0.94 µM) | Ki [22]: 2.2495 µg/mL (≈ 1.77 µM) | Km [23]: 61 µM | Vmax [23]: 5.81 nmol/min | IC50 [24]: 0.4498 µg/mL (≈ 0.354 µM) | Ki [24]: 1.28919 µg/mL (≈ 1.01 µM) | MIC [25]: 0.03 µg/mL (≈ 0.0236 µM) | Km [26]: 61 µM | Vmax [26]: 2.51 nmol/min | MIC [27]: 0.03 µg/mL (≈ 0.0236 µM) | MIC [28]: 1 µg/mL | MIC [29]: 0.5 µg/mL (≈ 0.394 µM) | MIC [30]: 16 µg/mL
